Tests used:
[1] = tested on: T. cruzi extracts (TCH) translating capped and polyadenylated Renilla luciferase reporter mRNA; format: biochemical, Trypanosoma cruzi; details: for % Inhibition: initial screen, 40 μM, Renilla luciferase signal relative to DMSO; for concentration above which translation was fully inhibited: Fig. 3C
[2] = tested on: supplemented TCH extract translating capped and polyadenylated Renilla mRNA; experiment: Miniaturized low-volume; format: biochemical, Trypanosoma cruzi; details: 8 μL; for % Inhibition (40 µM): Table S3, 40 µM; for inhibition of translation in T. cruzi extract (in words): 40 μM, 2 h, Fig. 3B
[3] = tested on: protein synthesis in T. cruzi epimastigotes (WT, DM28c strain); experiment: Puromycylation assay in living epimastigotes; format: cell-based, Trypanosoma cruzi; details: 40 μM, 1 h pre-incubation, then puromycin 10 μg/mL 15 min
Method in brief: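 Dm28c epimastigotes at 1 × 10⁷/mL in LIT-10% FBS, preincubated 1 h at 28°C with test compound (40 μM, from DMSO), with DMSO and 5 μM cycloheximide controls. Puromycin at 10 μg/mL, 15 min, 28°C; cells RIPA-lysed. 20 μg protein run on 10% SDS-PAGE and blotted with anti-puromycin mAb (1:100, overnight, 4°C), then IRDye680 secondary; anti-aldolase loading control. 150–20 kDa signal quantified relative to DMSO; 2–4 independent experiments.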

[4] = Host cell cytotoxicity in infected U2OS cells; format: cell-based; details: human
Method in brief: (§1)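 U2OS cells, grown in DMEM with 10% FBS at 37°C and 5% CO2, seeded at 500 cells/well in 384-well plates and infected after 24 h with 5000 Sylvio X10/1 trypomastigotes. Treated 24 h later with test compound (100 μM to 0.7 nM, 0.5% DMSO) for 48 h, with benznidazole and DMSO controls. Cells fixed in 4% paraformaldehyde, stained with DAPI and DRAQ5, imaged by high-content analysis. Amastigote-to-cell ratio normalised to untreated (100%) and non-infected (0%) wells. EC50 and CC50 from three-parameter nonlinear fit; selectivity index from mean EC50 and CC50.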

[5] = tested on: rabbit reticulocytes (Retic Lysate IVT kit) translating Renilla mRNA; experiment: In vitro translation by rabbit reticulocyte lysate; format: biochemical; details: 10 µM, 1 hour, Fig. S5
Method in brief: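 Commercial rabbit reticulocyte lysate run per kit instructions, 0.6 μg per reaction of the capped, polyadenylated Renilla luciferase mRNA used in the parasite-extract assays.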

[6] = tested on: T. cruzi epimastigotes (DM28c); experiment: Epimastigote proliferation, SYBR Green assay; format: cell-based, Trypanosoma cruzi; details: for EC50: Trypanosoma cruzi, 72 h, read-out: EC50 epimastigote proliferation; for concentration for maximal inhibition / full block of epimastigote growth: growth curves; for effect on epimastigote growth (in words): Fig. S2, 1% DMSO
[7] = tested on: T. cruzi amastigotes (DM28c parasite strain) in Vero cells; experiment: Amastigote proliferation and cytotoxicity in Vero cells; format: cell-based, Trypanosoma cruzi; details: DM28c trypomastigotes, Fig. S6
[8] = tested on: T. cruzi amastigotes (Sylvio X10/1 clone) in U2OS cells; experiment: Intracellular amastigote proliferation in infected U2OS cells; format: cell-based, Trypanosoma cruzi; details: for EC50: Trypanosoma cruzi, U2OS, 48 h, read-out: EC50 intracellular amastigotes; for selectivity index: from EC50 and CC50 averages, U2OS cells
Method in brief: as §1

Plasmodium falciparum = details: ref Plouffe et al., 2008; cited from earlier work
PAK4 = details: mammalian cells; ref Pereira-Veiga et al., 2025; cited from earlier work
[9] = tested on: T. cruzi parasite extract translating Renilla mRNA; experiment: Miniaturized 5 μL T. cruzi in vitro translation assay; format: biochemical, Trypanosoma cruzi; details: 5 μl format, 40 μM, Fig. 5D
Method in brief: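 Extract from DM28c-derived epimastigotes, lysed by nitrogen cavitation; the 30,000 × g supernatant was supplemented with translation buffer containing ATP, GTP, creatine phosphate/kinase, amino acids and spermidine. Reaction of 5 μL: 2 μL lysate, 1 μL test compound (40 μM), 2 μL SP6-transcribed capped, polyadenylated spliced-leader–Renilla luciferase mRNA (22 ng). Luminescence read after adding Renilla luciferase reagent.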

## CC1CCC(C(C)C)C(OC(=O)Cn2c(-c3ccc(Br)cc3)[n+](C)c3ccccc32)C1.[Cl-] (stereo not drawn) [Compound 3]
[1]
  % Inhibition: ~20%

## Cl.Fc1cccc(Nc2nc(NCC3CCCO3)c3ccccc3n2)c1 (stereo not drawn) [Compound 39A]
[2]
  % Inhibition (40 µM): over 50%

## Cl.Oc1ccc(Nc2nc(NCC3CCCO3)c3ccccc3n2)cc1 (stereo not drawn) [Compound 39B]
[2]
  % Inhibition (40 µM): over 50%

## c1ccc2c(NCC3CCCO3)nc(Nc3ccncc3)nc2c1 (stereo not drawn) [Compound 39C]
[2]
  % Inhibition (40 µM): around 50%

## Cl.Fc1ccc(Nc2nc(NCC3CCCO3)c3ccccc3n2)cc1 (stereo not drawn) [Compound 39D]
[3]
  puromycin incorporation into elongating protein chains (in words): inhibited puromycin incorporation

## CN(C)c1nc(NCC2CCCO2)c2ccccc2n1.Cl (stereo not drawn) [Compound 39F]
[2]
  % Inhibition (40 µM): around 50%

## COc1ccccc1Nc1nc(NCC2CCCO2)c2ccccc2n1 (stereo not drawn) [Compound 39G]
[2]
  % Inhibition (40 µM): over 50%
[4]
  CC50 at 48 h: 33 ± 20 µM
[5]
  inhibition of protein synthesis by reticulocyte lysate (in words): did not inhibit
[6]
  EC50: 2.8 ± 0.2 µM
  concentration for maximal inhibition / full block of epimastigote growth: ~15 µM
[7]
  EC50 and CC50 values compared with the U2OS/Sylvio experiment (in words): slightly high values
[3]
  puromycin incorporation into elongating protein chains (in words): inhibited puromycin incorporation
[8]
  EC50: 0.08 ± 0.07 µM
  selectivity index: ~415
Plasmodium falciparum
  Plasmodium falciparum inhibition (in words): P. falciparum inhibitors

## Fc1ccccc1Nc1nc(NCC2CCCO2)c2ccccc2n1 (stereo not drawn) [Compound 39H]
[2]; 40 µM
  % Inhibition (40 µM): over 50%
[4]
  CC50 at 48 h: 84 ± 40 µM
[6]
  EC50: 4.8 ± 2 µM
  concentration for maximal inhibition / full block of epimastigote growth: > 50 µM
[7]
  EC50 and CC50 values compared with the U2OS/Sylvio experiment (in words): Comparable values
[3]
  puromycin incorporation into elongating protein chains (in words): inhibited puromycin incorporation
[8]
  EC50: 0.4 ± 0.2 µM
  selectivity index: ~200
Plasmodium falciparum
  Plasmodium falciparum inhibition (in words): P. falciparum inhibitors

## Cl.OCCNc1nc(NCC2CCCO2)c2ccccc2n1 (stereo not drawn) [Compound 39I]
[2]
  % Inhibition (40 µM): over 50%

## Cl.Clc1cccc(Nc2nc(N3CCOCC3)c3ccccc3n2)c1 [Compound 39K]
[2]
  % Inhibition (40 µM): over 50%

## Cl.OCCNc1nc(Nc2ccccc2)nc2ccccc12 [Compound 39L]
[2]; 40 µM
  % Inhibition (40 µM): around 50%

## Cl.c1ccc(CNc2nc(NCC3CCCO3)c3ccccc3n2)nc1 (stereo not drawn) [Compound 39M]
[2]
  % Inhibition (40 µM): less than 40%

## COc1cccc(Nc2nc(NCC3CCCO3)c3ccccc3n2)c1.Cl (stereo not drawn) [Compound 39]
[1]
  % Inhibition: ~20%
PAK4
  PAK4 inhibition (in words): inhibit PAK4
[9]
  inhibition of in vitro translation (in words): clear inhibition
[3]
  puromycin incorporation into elongating protein chains (in words): inhibited puromycin incorporation

## Cc1ccc2c(c1)sc(-c1ccc(N(C)C)cc1)[n+]2C.[I-] [Compound 43]
[3]
  puromycin incorporation into elongating protein chains (in words): inhibited puromycin incorporation

## c1ccc(Nc2nc(NCC3CCCO3)c3ccccc3n2)cc1 (stereo not drawn) [Compound 97]
Plasmodium falciparum
  Plasmodium falciparum inhibition (in words): inhibit Plasmodium falciparum

## C[C@@H]1[C@H](O)[C@@H](C)/C=C/C=C/C=C/C=C/C=C/C=C/C=C/[C@H](O[C@@H]2O[C@H](C)[C@@H](O)[C@H](N)[C@@H]2O)C[C@@H]2O[C@](O)(C[C@@H](O)C[C@@H](O)[C@H](O)CC[C@@H](O)C[C@@H](O)CC(=O)O[C@H]1C)C[C@H](O)[C@H]2C(=O)O [Compound 108, Amphotericin B]
[1]
  % Inhibition: ~100%

## NC[C@@H]1O[C@H](O[C@H]2[C@@H](O)[C@H](O[C@@H]3[C@@H](O)[C@H](N)C[C@H](N)[C@H]3O[C@H]3O[C@H](CO)[C@@H](O)[C@H](O)[C@H]3N)O[C@@H]2CO)[C@H](N)[C@@H](O)[C@@H]1O [Paromomycin, reference compound]
[2]
  inhibition of translation in T. cruzi extract (in words): did not inhibit translation
[2]; listed as paromomycin
  inhibition of translation in T. cruzi extract (in words): had no effect
[6]
  effect on epimastigote growth (in words): did not affect parasite growth
[6]; listed as paromomycin
  effect on epimastigote growth (in words): did not impact T. cruzi proliferation

## C[C@@H]1C[C@@H]([C@H](O)CC2CC(=O)NC(=O)C2)C(=O)[C@@H](C)C1 [cycloheximide]
[1]
  concentration above which translation was fully inhibited: above 0.5 μM

## CN[C@@H]1C[C@H](N)[C@@H](O)[C@H](O[C@H]2O[C@H](CO)[C@H](O)[C@@H]3O[C@@]4(O[C@@H]23)O[C@H]([C@H](N)CO)[C@H](O)[C@H](O)[C@H]4O)[C@H]1O [hygromycin]
[1]
  concentration above which translation was fully inhibited: above 50 nM

Reference: PMC13499490 (International Journal for Parasitology: Drugs and Drug …, 2026)
